These results are taken from ChEMBL document CHEMBL1156809, “Synthesis and anticonvulsant activities of (R)-N-(4'-substituted)benzyl 2-acetamido-3-methoxypropionamides” (J Med Chem, 2010).

Active and inactive are the calls of the source. No cut-off for these calls is given here. Some results are limits rather than exact numbers.

Data set [1] has as its system Mus musculus. In words: Anticonvulsant activity in ip dosed albino CF1 mouse seizure model assessed as protection against hind limb extension by MES test. It is filed as functional. The settings on record: albino CF1, Hindlimb. The essentials: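 Maximal electroshock seizure test run by the NINDS ASP (Stables and Kupferberg procedures). Compounds were given intraperitoneally to mice, and the ED50 for seizure protection is reported in mg/kg.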

Data set [2] relates to Mus musculus. In words: Anticonvulsant activity against subcutaneous metrazole-induced seizures in albino CF1 mouse at 300 mg/kg, ip after 0.5 hrs. Also noted: dose 300 mg/kg. It is filed as functional, organism-based. The gist of the method: (§1)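 Subcutaneous Metrazol seizure test under the NINDS ASP, using ip dosing to mice, typically at 300 mg/kg. Protection was assessed at 0.5 and 4 h.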

The test system of data set [3] is Rattus norvegicus. Briefly: Anticonvulsant activity against subcutaneous metrazole-induced seizures in albino Sprague-Dawley rat at 300 mg/kg, ip after 0.5 hrs. The class given is functional, organism-based. Also noted: dose 300 mg/kg.
For data set [4], the system named is Mus musculus. In words: Anticonvulsant activity against subcutaneous metrazole-induced seizures in albino CF1 mouse at 300 mg/kg, ip after 4 hrs. The class given is functional, organism-based. Also noted: dose 300 mg/kg. The essentials:
as §1

The subject of data set [5] is Rattus norvegicus. In words: Anticonvulsant activity against subcutaneous metrazole-induced seizures in albino Sprague-Dawley rat at 300 mg/kg, ip after 4 hrs. The class given is functional, organism-based. Also noted: dose 300 mg/kg.
Data set [6] relates to Rattus norvegicus. Briefly: Anticonvulsant activity against in ip dosed albino Sprague-Dawley rat hippocampal kindled seizure model assessed as decrease in seizures after 0.5 hrs. It is filed as functional. The following applies: Hippocampus. The essentials: (§2)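 Rats were given compounds intraperitoneally in the rapid hippocampal kindling model under the NINDS ASP. Racine seizure score and after-discharge duration (sec) were recorded before and after dosing. Where determined, ED50 (mg/kg) is given with an interval.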

The test system of data set [7] is Mus musculus. In words: Protective index, ratio of TD50 for ip dosed albino CF1 mouse to ED50 for ip dosed albino CF1 mouse. It is filed as functional. The gist of the method: (§3)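 Protective index was calculated as TD50/ED50 for the same species and route: mouse ip (rotorod TD50, MES ED50) and rat po.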
Data set [8] in a line: Behavioral toxicity in po dosed albino Sprague-Dawley rat. The class given is organism-based. The settings on record: in vivo. The gist of the method:
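Behavioral toxicity was recorded as observed effects in rats after oral administration, within the NINDS ASP screen.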

For data set [9], the system named is Rattus norvegicus. In words: Protective index, ratio of TD50 for po dosed albino Sprague-Dawley rat to ED50 for po dosed albino Sprague-Dawley rat. The class given is functional. The gist of the method:
as §3

The subject of data set [10] is Rattus norvegicus. Briefly: Anticonvulsant activity against in ip dosed albino Sprague-Dawley rat hippocampal kindled seizure model assessed as after-discharge duration after 0.5 hrs. It is filed as functional, Hippocampus. The essentials:
as §2

A short description of data set [11]: Neurological toxicity in ip dosed albino CF1 mouse assessed as neurological impairment by rotarod test. It is filed as organism-based. The settings on record: in vivo. The gist of the method: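 Neurological impairment was measured with the rotorod test in mice dosed intraperitoneally. The median dose (TD50, mg/kg) was determined only for compounds with significant MES activity.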
On the technique in general: In the rotarod test animals must keep their balance on a rotating rod.

The subject of data set [12] is Rattus norvegicus. Briefly: Anticonvulsant activity in po dosed albino Sprague-Dawley rat seizure model assessed as protection against hind limb extension by MES test. It is filed as functional. The settings on record: Hindlimb. The gist of the method:
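MES seizure protection was tested in Sprague Dawley rats dosed orally, through the NINDS ASP. The ED50 is expressed in mg/kg.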

As to `CCCC(CCC)C(=O)[O-].[Na+]` [VALPROATE SODIUM], the 50% effective dose (ED50) (commonly the dose at which the effect has come halfway, by size or by number of responders) with Mus musculus [1] is 270 mg/kg; in the data set with Rattus norvegicus [6], 210 mg/kg. In addition, the result in the data set with Mus musculus [2], in the data set on Rattus norvegicus [3], in the data set on Mus musculus [4] and in the data set on Rattus norvegicus [5] was inactive.
Take `COCc1ccc(CNC(=O)[C@@H](COC)NC(C)=O)cc1`: the ED50 in the data set on Mus musculus [1] was 73 mg/kg; with Rattus norvegicus [6], 87 mg/kg. For the same compound, the figures for the PI with Mus musculus [7] and in the data set with Rattus norvegicus [9] were 2.3 and greater than 11, respectively. In [8], the TD50 – broadly, the 50% point of the dose-response relation for the toxic effect studied – is greater than 500 mg/kg. In addition, the outcome with Mus musculus [2], in the data set with Rattus norvegicus [3], in the data set on Mus musculus [4] and in the data set with Rattus norvegicus [5] was inactive. The Time in the data set with Rattus norvegicus [10] worked out at 12 s.
Take `COC[C@@H](NC(C)=O)C(=O)NCc1ccc(N=[N+]=[N-])cc1`: the figures for the ED50 in the data set with Mus musculus [1] and in the data set with Rattus norvegicus [6] were 8.4 mg/kg and 6 mg/kg, respectively. The TD50 in data set [8] was greater than 250 mg/kg. Besides, in the data set with Rattus norvegicus [9], the PI was greater than 64. Moreover, the result in the data set on Mus musculus [2], with Rattus norvegicus [3], with Mus musculus [4] and in the data set with Rattus norvegicus [5] was inactive. Also, the Time in the data set on Rattus norvegicus [10] came to 0 s.
For `COC[C@@H](NC(C)=O)C(=O)NCc1ccc(I)cc1`, the ED50 in the data set with Mus musculus [1] is 16 mg/kg; in the data set on Rattus norvegicus [12], 12 mg/kg; with Rattus norvegicus [6], 12 mg/kg. Also, the TD50 in data set [11] is 41 mg/kg; in data set [8] it was greater than 500 mg/kg. The PI in the data set with Mus musculus [7] is listed as 2.6; in the data set on Rattus norvegicus [9], greater than 43. The outcome in the data set with Mus musculus [2], in the data set on Rattus norvegicus [3], in the data set with Mus musculus [4] and in the data set on Rattus norvegicus [5] was inactive. In addition, the Time in the data set on Rattus norvegicus [10] came to 0 s.
